APJ ag: APJ receptor agonism; CHO-K1 APJ PathHunter beta-arrestin, luminescence; 0% DMSO wells, 100% apelin; activation, % at 20 µM; 0.11% of 330,000 active;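 active = activation more than six SD over the plate average, tested at 20 µM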;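 note: 0% = DMSO alone and 100% = apelin-13 at 10 nM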
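Incubation: overnight seeding, 90 min compound at 25 °C, 1 h detection; test system: PathHunter CHO-K1 APJ (AGTRL-1) beta-arrestin reporter cells; amount: 1000 cells/well; doses: one dose, 20 µM compound, 1% DMSO; measured by: beta-gal luminescence; measure: agonist-driven arrestin binding to APJ; benchmarks: negative DMSO alone, positive Apelin-13 at 10 nM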
CCR6 antagonist: CCR6 (human) receptor antagonism. P51684. CHO-K1 CCR6 PathHunter beta-arrestin, luminescence, CCL20-stimulated. inhibition, % at 20 µM. 0.49% of 340,000 active. AID 493098;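 active = compounds whose inhibition of the agonist-driven luminescence signal at 20 µM reaches about 50%, limit read from the data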;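 note: cells stimulated with CCL20 at 14 nM final; plate controls were DMSO with CCL20 for no effect and DMSO without agonist for full effect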
EBI2 antag: EBI2 (human) antagonism | P32249 | EBI2 beta-arrestin recruitment, luminescence, 7a,25-OHC stimulated | inhibition, % at 5 µM | 0.81% of 360,000 active | AID 651636; in the data active = inhibition above about 38%;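 note: enzyme fragment complementation signal reports receptor beta-arrestin coupling in cells; 0% = agonist plus DMSO wells and 100% = wells without agonist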
Target sequence (P32249 whole entry, looked up, the tested form may be a part): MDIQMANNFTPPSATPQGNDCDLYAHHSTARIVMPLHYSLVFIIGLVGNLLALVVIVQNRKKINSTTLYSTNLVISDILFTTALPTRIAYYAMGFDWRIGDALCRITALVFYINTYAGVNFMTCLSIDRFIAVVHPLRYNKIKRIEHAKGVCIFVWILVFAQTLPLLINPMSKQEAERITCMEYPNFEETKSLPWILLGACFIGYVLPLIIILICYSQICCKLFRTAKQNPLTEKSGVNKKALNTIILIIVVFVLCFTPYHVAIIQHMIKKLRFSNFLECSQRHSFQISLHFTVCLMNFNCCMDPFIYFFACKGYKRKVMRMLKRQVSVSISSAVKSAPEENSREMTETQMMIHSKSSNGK
CXCR6 block: inhibitors of human CXCR6 receptor | CHO-K1 PathHunter CXCR6 beta-arrestin, luminescence | 0.36% of 360,000 active | inhibition, % at 20 µM; in the data active = inhibition above about 34%, passing the limit was not always enough;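 note: antagonist mode with CXCL16 agonist at 10 nM final; 0% = 10 nM CXCL16 with DMSO and 100% = unstimulated wells without agonist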
Target sequence (O00574 whole entry, looked up): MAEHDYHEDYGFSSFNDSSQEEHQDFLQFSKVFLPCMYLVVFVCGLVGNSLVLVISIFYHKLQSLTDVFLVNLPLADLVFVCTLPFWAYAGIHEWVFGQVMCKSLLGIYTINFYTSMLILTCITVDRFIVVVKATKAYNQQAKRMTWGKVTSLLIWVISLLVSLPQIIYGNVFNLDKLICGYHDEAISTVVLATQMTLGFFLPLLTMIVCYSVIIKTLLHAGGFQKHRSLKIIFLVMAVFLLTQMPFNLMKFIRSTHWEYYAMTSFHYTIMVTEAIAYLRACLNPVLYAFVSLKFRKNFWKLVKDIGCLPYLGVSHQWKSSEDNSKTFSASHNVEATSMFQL
APJ antagonist: blocks the human apelin receptor APJ; CHO-K1 APJ beta-arrestin complementation, luminescence; 0.32% of 330,000 active; P35414; inhibition, % at 20 µM;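 active = inhibition above about 40% at 20 µM, limit read from the data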;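 note: cells challenged with 10 nM apelin-13 agonist together with compound; plate controls were apelin-13 plus DMSO wells for no effect and DMSO wells lacking apelin-13 for full effect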
EBI2 antag conf: confirmation of human EBI2 receptor antagonists | shares compounds with EBI2 antag | EBI2 beta-arrestin luminescence, 7a,25-OHC antagonism | inhibition, % at 5 µM | 29% of 2,400 active | AID 651997;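 active = inhibition of at least 50%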
EBI2 ag: EBI2 agonism counter-screen. shares compounds with EBI2 antag. activation, % at 5 µM. AID 652000. EBI2-expressing cells, agonist mode, luminescence, 60 min; 0% vehicle, 100% 7α,25-dihydroxycholesterol control. 2,400 tested, under 10 active;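 active = activation of at least 50%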
bGal cs: inhibits E. coli beta-galactosidase, counter-screen for EBI2 antagonists; inhibition, % at 5 µM; 1% of 2,400 active; AID 652176; shares compounds with EBI2 antag; purified beta-galactosidase, luminescent Galacton Star, 15 min;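 active = replicate-average signal at least 3 plate SD below neutral wells, shown as high inhibition, flagging enzyme-inhibiting false positives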;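 note: 0% = DMSO wells with enzyme and 100% = wells lacking enzyme; higher means stronger loss of beta-gal luminescence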
* marks the source's active call; other numbers are inactive results; . = not tested or not shown. Most compounds without a hit are left out; they make up all but 1.5% or so of the library.

SMILES | APJ ag | CCR6 antagonist | EBI2 antag | CXCR6 block | APJ antagonist | EBI2 antag conf | EBI2 ag | bGal cs
COc1cc(/C=N/n2c(=S)[nH]nc(C)c2=O)cc([N+](=O)[O-])c1O | -3.6 | -1.5 | 17.5 | 2.7 | 4.9 | . | . | .
CCOc1cc2[nH]c(=S)n(CCCOC)c(=O)c2cc1OCC | -1.8 | -0.9 | 11.1 | 4.7 | -20.9 | . | . | .
Cc1ccc2nc(C)cc(C(=O)N3CCCC(CO)(Cc4ccccc4C)C3)c2c1 (configuration not stated) | -4.4 | -2.0 | 4.5 | 6.6 | 13.5 | . | . | .
Cc1ccc(NC(=O)N2CCC(c3ccccc3)C2)cc1C (configuration not stated) | -0.3 | 8.0 | 72.9* | 5.5 | -3.8 | 62.8* | 0.2 | -0.4
Cc1cc(C(=O)N2CCN(C(c3ccccc3)c3ccccc3)CC2)no1 | 2.0 | 4.6 | 7.5 | 0.6 | -2.1 | . | . | .
O=C(CSC1CN(C(c2ccccc2)c2ccccc2)C1)N/N=C/c1ccccc1 | -4.0 | 16.1 | 48.9* | 11.0 | -4.4 | 34.6 | -0.8 | -10.0
COc1cccc(C(=O)N(Cc2ccco2)c2c(N)n(Cc3ccccc3)c(=O)[nH]c2=O)c1 | -3.1 | 11.3 | 1.3 | 3.5 | -0.3 | . | . | .
O=C(NCCc1c[nH]c2ccccc12)C1CCCN(S(=O)(=O)c2ccccc2)C1 (configuration not stated) | -2.1 | 7.4 | 45.5* | -8.2 | 14.9 | 40.2 | -0.2 | -15.5
Cc1c(C(=O)OC(C)C)sc(NC(=O)c2cnccn2)c1C(=O)OC(C)C | . | 0.6 | 0.3 | 3.3 | . | . | . | .
CCN1CCN(C(=O)/C=C/c2cccc(Cl)c2)CC1 | -5.9 | 5.5 | 75.1* | -3.0 | 11.0 | 34.2 | 1.2 | 2.5
NC(=O)c1ccc(NC(=O)COC(=O)c2c[nH]c3ccccc23)cc1 | 4.7 | 8.3 | -7.7 | -1.5 | 6.0 | . | . | .
Clc1cccc(Nc2nc(-c3ccncc3)cs2)c1 | 2.1 | -12.4 | 52.2* | -13.4 | -4.2 | 47.8 | -0.5 | -8.0
O=C(COC(=O)Cc1ccccc1F)NNC(=O)c1ccc([N+](=O)[O-])cc1 | 18.1 | -14.5 | -11.9 | -15.8 | -6.0 | . | . | .
CCOc1ccc(C2=CC(=O)C[C@H](c3ccc(OC)cc3)C2)cc1 | -1.1 | 2.5 | 76.6* | -3.9 | -5.3 | 48.2 | -0.8 | -6.6
C/C(=N\N=C(/N)c1nonc1N)c1ccc2c(c1)OCO2 | 0.4 | 12.7 | -6.5 | -0.5 | 2.3 | . | . | .
O=C(c1ccc(F)cc1F)N1CCN(c2ncccn2)CC1 | -3.8 | 25.2 | -5.0 | 7.5 | -1.0 | . | . | .
Cc1ccccc1OCC(=O)N1CCC2(CC1)CC(=O)c1ccccc1O2 | -2.3 | 4.2 | 29.8 | 8.9 | 1.8 | . | . | .
COc1ccc(-n2c(Cc3cccn3C)nnc2SCC(=O)N2CCCc3ccccc32)cc1 | -4.1 | 4.1 | 37.7* | 4.1 | 11.0 | 35.4 | 0.4 | 6.4
CCN(CC)CCNC(=O)c1ccc2c(c1NCCO)C(=O)c1ccccc1C2=O | -0.9 | 18.8 | 0.6 | 8.0 | -7.1 | . | . | .
O=C(CNC(=O)c1ccc(S(=O)(=O)N2CCCC2)cc1)N/N=C/c1ccc(Cl)cc1Cl | -2.6 | 11.4 | 75.0* | -7.6 | -4.3 | 47.5 | 0.8 | 2.5
Cc1ccc(OCC(=O)N2CCN(C(=O)c3cccs3)CC2)cc1 | -2.4 | -1.9 | 60.1* | -1.9 | -3.9 | 41.1 | 1.4 | -2.9
CC(=O)Nc1ccc(NC2CCCCC2NS(=O)(=O)c2ccccc2)cc1 (configuration not stated) | -4.7 | 5.0 | -7.7 | 4.5 | -11.8 | . | . | .
COc1cc2nc(CN3CCC(Cc4ccccc4)CC3)[nH]c(=O)c2cc1OC | -5.2 | 13.9 | 45.8* | 4.3 | -7.4 | 23.7 | 0.6 | 0.2
CCOC(=O)C1CCN(C(=O)c2cc3ccc(OC)cc3[nH]2)CC1 | -3.0 | -2.7 | 38.5* | -7.0 | 1.7 | 24.6 | 0.9 | 6.7
COc1cc(/C=C2/SC(=S)N(Cc3ccccc3)C2=O)cc(Cl)c1O | . | 46.6 | 9.1 | 37.1 | . | . | . | .
SMILES | APJ ag | CCR6 antagonist | EBI2 antag | CXCR6 block | APJ antagonist | EBI2 antag conf | EBI2 ag | bGal cs
CC(C)(C)NS(=O)(=O)c1ccc2[nH]c3c(c2c1)CCCCC3 | -0.1 | -3.8 | 63.1* | -12.7 | -4.3 | 67.2* | 0.8 | 4.8
Cc1noc(C)c1C(=O)N(CC(=O)Nc1ccccc1Br)Cc1ccco1 | -5.5 | 10.8 | -8.4 | 1.9 | 14.1 | . | . | .
Cc1ccc(C)c(S(=O)(=O)N2CCN(C(=O)CSc3ccccc3)CC2)c1 | 2.0 | 7.7 | 57.0* | 11.1 | 3.1 | 61.6* | 0.5 | 6.3
Cc1cccc(C)c1-n1nnnc1C(c1ccnc2ccccc12)N1CCN(C(=O)OCc2ccccc2)CC1 (configuration not stated) | . | . | 40.8* | 10.6 | . | 35.7 | -1.2 | -14.1
COc1ccccc1CNc1cc(CSc2ccc(Cl)cc2)nc(C)n1 | -3.2 | -1.4 | 48.5* | 14.0 | -11.1 | 31.9 | 0.8 | -1.4
CN1CCN(c2ccc([N+](=O)[O-])cc2C(=O)c2ccc(Br)cc2)CC1 | -3.7 | 17.6 | 6.6 | -1.8 | 7.8 | . | . | .
CCOc1ccc(OCC(=O)Nc2ccc(OC)cc2)cc1 | 1.5 | 6.3 | -7.1 | -7.2 | 11.3 | . | . | .
CCOCCCNC(=O)CN1CCN(S(=O)(=O)c2ccc3c(c2)CCC3)CC1 | -2.5 | -5.8 | 2.8 | 1.9 | -2.3 | . | . | .
Cc1ccc(C(=O)NNC(=O)CSc2nnc(-c3ccncc3)n2-c2ccc(C)cc2)cc1 | -1.5 | . | 51.6* | -1.4 | 0.0 | 10.7 | 0.4 | 4.6
COc1ccc(NC(=O)N2CCC(C(=O)c3ccc(F)cc3)CC2)cc1 | 8.8 | -0.3 | 53.1* | 0.2 | -0.3 | 36.0 | -0.9 | -8.9
CC(=O)c1nn(-c2ccc(Cl)cc2)cc1C(=O)c1ccccc1 | -3.6 | -3.6 | 45.9* | -11.1 | 4.5 | 25.6 | 0.2 | -13.8
Cn1cccc1Cc1nnc(SCC(=O)N2CCc3ccccc32)n1CCc1ccccc1 | -3.6 | 12.6 | 67.9* | -4.0 | -1.1 | 40.5 | -0.4 | -10.4
CC(C)(C)OC(=O)N1CCC[C@H]1C(=O)Nc1ccc(C#N)cc1 | -1.7 | -8.1 | -3.3 | -1.9 | -4.5 | . | . | .
Cc1cccc(C(=O)NCC(=O)N2CCN(c3ccccn3)CC2)c1 | -1.5 | 3.6 | -6.4 | 2.8 | -2.2 | . | . | .
O=C(COc1ccc2ccccc2c1)N1CCN(C(=O)c2ccco2)CC1 | -3.4 | 8.1 | 72.5* | -11.8 | -0.7 | 49.7 | -0.8 | -6.3
COc1cc(OC)nc(C(NC(=O)C2CCN(Cc3ccc(Oc4ccccc4)cc3)CC2)c2ccccc2C)n1 (configuration not stated) | . | . | 53.3* | 28.0 | . | 19.4 | -0.6 | -8.7
